Reference: ChEMBL document CHEMBL2417474, “Synthesis, antiproliferative and anti-inflammatory activities of some novel 6-aryl-2-(p-(methanesulfonyl)phenyl)-4,5-dihydropyridazi-3(2H)-ones” (Eur J Med Chem, 2013)

What was measured:
Type in all cases: functional
SK-MEL-28 = experiment: Growth inhibition of human SK-MEL-28 cells after 48 hrs by sulforhodamine B assay; conditions: SK-MEL-28, 48 h; for CC50: read-out: LC50 (the source's name)
Outline: (§1)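 NCI 60-cell-line panel. Cells were grown in medium with 5% fetal calf serum and 2 mM L-glutamine, then preincubated 24 h in plates. Compounds were added from DMSO at five 10-fold concentrations from 100 to 0.01 µM and left on cells continuously for 48 h. Cell growth was read by sulforhodamine B protein stain. GI50 is the concentration that halves net protein increase relative to control cells.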

SN12C = experiment: Growth inhibition of human SN12C cells assessed as cell growth at 10 uM after 48 hrs by sulforhodamine B assay; conditions: read-out: Activity
TK-10 = experiment: Growth inhibition of human TK10 cells after 48 hrs by sulforhodamine B assay; conditions: TK-10, 48 h; for CC50: read-out: LC50 (the source's name)
Outline: (§2)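 NCI 60-line panel. Cells were grown in medium with 5% fetal calf serum and 2 mM L-glutamine and preincubated 24 h in plates. Compound in DMSO was added at 10^-4 to 10^-8 M (five 10-fold levels), with continuous exposure for 48 h. Growth was read by SRB protein staining. GI50 is the concentration giving 50% reduction in net protein increase versus control cells.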

Malme-3M = experiment: Growth inhibition of human MALME-3M cells after 48 hrs by sulforhodamine B assay; conditions: for CC50: read-out: LC50 (the source's name)
Outline: (§3)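 NCI 60-cell-line panel grown in RPMI-type medium with 5% fetal calf serum and 2 mM L-glutamine. Cells preincubated 24 h, then exposed continuously for 48 h to compound in DMSO at 10^-4 to 10^-8 M (five 10-fold levels). Growth read by SRB protein stain. GI50 is the concentration giving a 50% reduction in net protein increase relative to control cells.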

SR [1] = experiment: Growth inhibition of human SR cells after 48 hrs by sulforhodamine B assay; outline: as §1
[2] = Growth inhibition of human HCC2998 cells assessed as cell growth at 10 uM after 48 hrs by sulforhodamine B assay; conditions: HCC 2998, 48 h, read-out: Activity
UO-31 = experiment: Growth inhibition of human UO31 cells after 48 hrs by sulforhodamine B assay; conditions: UO-31, 48 h; outline: as §2
UACC-62 [3] = experiment: Growth inhibition of human UACC62 cells assessed as cell growth at 10 uM after 48 hrs by sulforhodamine B assay; conditions: UACC-62, 48 h, read-out: Activity
Outline: (§4)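 Single-dose NCI screen. Tumor lines were cultured in medium with 5% fetal calf serum and 2 mM L-glutamine, preincubated 24 h, then given compound in DMSO. After 48 h continuous exposure, cell growth was estimated by sulforhodamine B protein assay.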

[4] = Growth inhibition of human Hs 578T cells assessed as cell growth at 10 uM after 48 hrs by sulforhodamine B assay; conditions: read-out: Activity
[5] = Growth inhibition of human EKVX cells after 48 hrs by sulforhodamine B assay; conditions: for CC50: read-out: LC50 (the source's name); outline: as §3
CAKI-1 = experiment: Growth inhibition of human CAKI-1 cells after 48 hrs by sulforhodamine B assay; conditions: CAKI-1, 48 h; outline: as §3
OVCAR-4 = experiment: Growth inhibition of human OVCAR4 cells assessed as cell growth at 10 uM after 48 hrs by sulforhodamine B assay; conditions: OVCAR-4, 48 h, read-out: Activity
NCI-H23 = experiment: Growth inhibition of human NCI-H23 cells after 48 hrs by sulforhodamine B assay; conditions: NCI-H23, 48 h; for CC50: read-out: LC50 (the source's name); outline: as §1
A549 [6] = experiment: Growth inhibition of human A549/ATCC cells after 48 hrs by sulforhodamine B assay; conditions: A549, 48 h; for CC50: read-out: LC50 (the source's name); outline: as §3
SF-539 = experiment: Growth inhibition of human SF539 cells assessed as cell growth at 10 uM after 48 hrs by sulforhodamine B assay; conditions: SF-539, 48 h, read-out: Activity
SNB-19 = experiment: Growth inhibition of human SNB19 cells after 48 hrs by sulforhodamine B assay; conditions: SNB-19, 48 h; for CC50: read-out: LC50 (the source's name); outline: as §1
K562 = experiment: Growth inhibition of human K562 cells after 48 hrs by sulforhodamine B assay; conditions: K562, 48 h; for CC50: read-out: LC50 (the source's name); outline: as §3
A549 [7] = experiment: Growth inhibition of human A549/ATCC cells assessed as cell growth at 10 uM after 48 hrs by sulforhodamine B assay; conditions: A549, 48 h, read-out: Activity
KM12 [8] = experiment: Growth inhibition of human KM12 cells after 48 hrs by sulforhodamine B assay; conditions: KM12, 48 h; outline: as §3
SR [9] = experiment: Growth inhibition of human SR cells assessed as cell growth at 10 uM after 48 hrs by sulforhodamine B assay; conditions: read-out: Activity; outline: as §4
SK-OV-3 = experiment: Growth inhibition of human SKOV3 cells after 48 hrs by sulforhodamine B assay; conditions: SK-OV-3, 48 h; outline: as §1
KM12 [10] = experiment: Growth inhibition of human KM12 cells assessed as cell growth at 10 uM after 48 hrs by sulforhodamine B assay; conditions: KM12, 48 h, read-out: Activity
MDA-MB-231 = experiment: Growth inhibition of human MDA-MB-231 cells assessed as cell growth at 10 uM after 48 hrs by sulforhodamine B assay; conditions: MDA-MB-231, 48 h, read-out: Activity
UACC-62 [11] = experiment: Growth inhibition of human UACC62 cells after 48 hrs by sulforhodamine B assay; conditions: UACC-62, 48 h; outline: as §2
HT-29 = experiment: Growth inhibition of human HT-29 cells after 48 hrs by sulforhodamine B assay; conditions: HT-29, 48 h; outline: as §3
MDA-MB-435 = experiment: Growth inhibition of human MDA-MB-435 cells after 48 hrs by sulforhodamine B assay; conditions: MDA-MB-435, 48 h; outline: as §1
SK-MEL-5 = experiment: Growth inhibition of human SK-MEL-5 cells after 48 hrs by sulforhodamine B assay; conditions: SK-MEL-5, 48 h; outline: as §1
786-0 [12] = experiment: Growth inhibition of human 786-0 cells assessed as cell growth at 10 uM after 48 hrs by sulforhodamine B assay; conditions: 786-0, 48 h, read-out: Activity
M14 = experiment: Growth inhibition of human M14 cells assessed as cell growth at 10 uM after 48 hrs by sulforhodamine B assay; conditions: M14, 48 h, read-out: Activity
786-0 [13] = experiment: Growth inhibition of human 786-0 cells after 48 hrs by sulforhodamine B assay; conditions: 786-0, 48 h; outline: as §3
CCRF-CEM = experiment: Growth inhibition of human CCRF-CEM cells assessed as cell growth at 10 uM after 48 hrs by sulforhodamine B assay; conditions: read-out: Activity

Compound: Cc1cc(O)ccc1C1=NN(c2ccc(S(C)(=O)=O)cc2)C(=O)CC1
- GI50 (SK-MEL-28): 9.56 µM
- TGI (SK-MEL-28): > 100 µM
- CC50 (SK-MEL-28): > 100 µM
- growth at 10 µM (SN12C): 90.3%
- GI50 (TK-10): 80.5 µM
- TGI (TK-10): > 100 µM
- CC50 (TK-10): > 100 µM
- GI50 (Malme-3M): 5.37 µM
- TGI (Malme-3M): > 100 µM
- CC50 (Malme-3M): > 100 µM
- GI50 (SR [1]): 3.39 µM
- LC50 (SR [1]): > 100 µM
- TGI (SR [1]): > 100 µM
- growth at 10 µM [2]: 78.6%
- GI50 (UO-31): 14.8 µM
- LC50 (concentration killing 50% of cells) (UO-31): > 100 µM
- TGI (UO-31): > 100 µM
- growth at 10 µM (UACC-62 [3]): 52.9%
- growth at 10 µM [4]: 87%
- GI50 [5]: 57.9 µM
- TGI [5]: > 100 µM
- CC50 [5]: > 100 µM
- LC50 (lethal concentration, 50% cell kill) (CAKI-1): > 100 µM
- growth at 10 µM (OVCAR-4): 98%
- GI50 (NCI-H23): 38.5 µM
- TGI (NCI-H23): > 100 µM
- CC50 (NCI-H23): > 100 µM
- GI50 (A549 [6]): 6.2 µM
- TGI (A549 [6]): > 100 µM
- CC50 (A549 [6]): > 100 µM
- growth at 10 µM (SF-539): 73.8%
- GI50 (SNB-19): 50.4 µM
- TGI (SNB-19): > 100 µM
- CC50 (SNB-19): > 100 µM
- GI50 (K562): 3.74 µM
- TGI (K562): > 100 µM
- CC50 (K562): > 100 µM
- growth at 10 µM (A549 [7]): 72.2%
- GI50 (KM12 [8]): 4.22 µM
- LC50 (KM12 [8]): > 100 µM
- TGI (KM12 [8]): > 100 µM
- growth at 10 µM (SR [9]): 12.3%
- GI50 (SK-OV-3): 9.77 µM
- LC50 (SK-OV-3): > 100 µM
- TGI (SK-OV-3): > 100 µM
- growth at 10 µM (KM12 [10]): 47.6%
- growth at 10 µM (MDA-MB-231): 74.8%
- GI50 (UACC-62 [11]): 4 µM
- LC50 (50% net cell kill concentration) (UACC-62 [11]): > 100 µM
- TGI (UACC-62 [11]): > 100 µM
- GI50 (HT-29): 3.7 µM
- LC50 (50% lethal concentration) (HT-29): > 100 µM
- TGI (HT-29): 32.3 µM
- GI50 (MDA-MB-435): 1.28 µM
- LC50 (concentration killing 50% of starting cells) (MDA-MB-435): > 100 µM
- TGI (MDA-MB-435): 5.83 µM
- GI50 (SK-MEL-5): 5.49 µM
- LC50 (SK-MEL-5): > 100 µM
- TGI (SK-MEL-5): > 100 µM
- growth at 10 µM (786-0 [12]): 84.1%
- growth at 10 µM (M14): 49.2%
- GI50 (786-0 [13]): 92.5 µM
- LC50 (786-0 [13]): > 100 µM
- TGI (786-0 [13]): > 100 µM
- growth at 10 µM (CCRF-CEM): 69.7%

Compound: CCc1ccc(C2=NN(c3ccc(S(C)(=O)=O)cc3)C(=O)CC2)cc1
- GI50 (SK-MEL-28): 1.84 µM
- TGI (SK-MEL-28): > 100 µM
- CC50 (SK-MEL-28): > 100 µM
- growth at 10 µM (SN12C): 31.4%
- GI50 (TK-10): 8.31 µM
- TGI (TK-10): > 100 µM
- CC50 (TK-10): > 100 µM
- GI50 (Malme-3M): 6.8 µM
- TGI (Malme-3M): > 67.6 µM
- CC50 (Malme-3M): > 100 µM
- GI50 (SR [1]): 5.65 µM
- LC50 (SR [1]): > 100 µM
- TGI (SR [1]): 40.3 µM
- growth at 10 µM [2]: 46.6%
- GI50 (UO-31): 5.23 µM
- LC50 (concentration killing 50% of cells) (UO-31): > 100 µM
- TGI (UO-31): > 100 µM
- growth at 10 µM (UACC-62 [3]): 38%
- growth at 10 µM [4]: -0.67%
- GI50 [5]: 4.19 µM
- TGI [5]: 96.7 µM
- CC50 [5]: > 100 µM
- GI50 (CAKI-1): 1 µM
- LC50 (lethal concentration, 50% cell kill) (CAKI-1): > 100 µM
- TGI (CAKI-1): 8.22 µM
- growth at 10 µM (OVCAR-4): 76.2%
- GI50 (NCI-H23): 3.19 µM
- TGI (NCI-H23): > 100 µM
- CC50 (NCI-H23): > 100 µM
- GI50 (A549 [6]): 0.91 µM
- TGI (A549 [6]): > 100 µM
- CC50 (A549 [6]): > 100 µM
- growth at 10 µM (SF-539): 15.1%
- GI50 (SNB-19): 0.13 µM
- TGI (SNB-19): > 100 µM
- CC50 (SNB-19): > 100 µM
- GI50 (K562): 0.42 µM
- TGI (K562): > 100 µM
- CC50 (K562): > 100 µM
- growth at 10 µM (A549 [7]): 35.6%
- GI50 (KM12 [8]): 0.93 µM
- LC50 (KM12 [8]): > 100 µM
- TGI (KM12 [8]): > 100 µM
- growth at 10 µM (SR [9]): 4.42%
- GI50 (SK-OV-3): 2.44 µM
- LC50 (SK-OV-3): > 100 µM
- TGI (SK-OV-3): 19.6 µM
- growth at 10 µM (KM12 [10]): 17.3%
- growth at 10 µM (MDA-MB-231): 55.5%
- GI50 (UACC-62 [11]): 0.78 µM
- LC50 (50% net cell kill concentration) (UACC-62 [11]): > 100 µM
- TGI (UACC-62 [11]): > 100 µM
- GI50 (HT-29): 0.41 µM
- LC50 (50% lethal concentration) (HT-29): > 100 µM
- TGI (HT-29): 12.1 µM
- GI50 (MDA-MB-435): 0.22 µM
- LC50 (concentration killing 50% of starting cells) (MDA-MB-435): > 100 µM
- TGI (MDA-MB-435): 0.74 µM
- GI50 (SK-MEL-5): 1.48 µM
- LC50 (SK-MEL-5): 35.7 µM
- TGI (SK-MEL-5): 11.2 µM
- growth at 10 µM (786-0 [12]): 36.5%
- growth at 10 µM (M14): 5.99%
- GI50 (786-0 [13]): 5.13 µM
- LC50 (786-0 [13]): > 100 µM
- TGI (786-0 [13]): 80.3 µM
- growth at 10 µM (CCRF-CEM): 15.3%
